# Shown are actives, neighbours in structure and some others; about 2.7% of the full set was active somewhere.
# PAFAH1B3 FP inh: PAFAH1B3 enzyme inhibitors, primary screen, biochemical, fluorescence polarization, human | recombinant PAFAH1B3, FP-rhodamine probe | 340,000 compounds, 0.28% hits | inhibition, % at 3.39 µM | AID 492972, 2010;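 active = inhibition above the screen-wide average of all tested compounds plus 3 SD, cut at about 25% in these data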;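 also: 0% = enzyme with DMSO only and 100% = wells lacking PAFAH1B3 protein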
# pPAFAH FP inh: pPAFAH enzyme inhibitors, primary screen, biochemical, fluorescence polarization, human. recombinant pPAFAH, FP-rhodamine probe fluorescence polarization. inhibition, % at 3.39 µM. 330,000 compounds, 1.5% hits. AID 463082, 2010;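 active = inhibition above the mean inhibition across the screen plus 3 SD, cut at about 25% in these data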;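 also: inhibitors block binding of the rhodamine activity-based probe so polarization drops; 0% = enzyme with DMSO and 100% = wells lacking pPAFAH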
# Target sequence (Q13093 whole entry, looked up): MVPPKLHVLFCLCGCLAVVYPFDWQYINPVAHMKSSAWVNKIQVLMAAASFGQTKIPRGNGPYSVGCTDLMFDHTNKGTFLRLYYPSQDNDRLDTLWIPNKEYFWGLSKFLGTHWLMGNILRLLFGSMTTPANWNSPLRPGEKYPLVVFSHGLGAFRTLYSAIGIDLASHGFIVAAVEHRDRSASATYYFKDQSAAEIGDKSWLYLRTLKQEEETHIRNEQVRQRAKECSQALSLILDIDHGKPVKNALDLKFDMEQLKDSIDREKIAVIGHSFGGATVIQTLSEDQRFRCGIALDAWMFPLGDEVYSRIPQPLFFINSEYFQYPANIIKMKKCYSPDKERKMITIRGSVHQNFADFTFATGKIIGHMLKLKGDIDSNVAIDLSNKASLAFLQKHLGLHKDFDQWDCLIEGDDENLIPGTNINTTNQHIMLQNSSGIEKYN
# PAFAH1B2 inh: PAFAH1B2 enzyme inhibitors, primary screen, biochemical, fluorescence polarization, human; Platelet-activating factor acetylhydrolase IB subunit alpha2 (Homo sapiens), P68402; recombinant PAFAH1B2, FP-rhodamine activity probe; inhibition, % at 3.39 µM; 340,000 compounds, 1.2% hits; AID 492953, 2010;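 active = inhibition above the mean of all tested compounds plus 3 SD, cut at about 24% in these data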;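 also: 0% = enzyme with DMSO and 100% = wells lacking PAFAH1B2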
# RBBP9 inhibitor: human RBBP9 inhibitors, primary screen, biochemical, fluorescence polarization, FP-Rh probe, HTS; recombinant RBBP9; inhibition, % at 7.94 µM; 220,000 compounds, 0.2% hits; AID 1515, 2009;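 active = inhibition above the campaign mean of all tested compounds plus 3 SD, cut at about 14% in these data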;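 also: plate controls were DMSO wells with RBBP9 for no effect and wells lacking RBBP9 protein for full effect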
# Target sequence (O75884 whole entry, looked up): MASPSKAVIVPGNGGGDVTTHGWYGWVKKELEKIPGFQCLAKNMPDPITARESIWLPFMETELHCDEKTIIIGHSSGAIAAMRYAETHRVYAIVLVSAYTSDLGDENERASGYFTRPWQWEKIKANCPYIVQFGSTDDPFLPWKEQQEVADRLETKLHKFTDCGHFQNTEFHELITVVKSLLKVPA
#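 Assay system: recombinant human RBBP9; Reagent: Serine-hydrolase probe FP-Rh, 375 nM pre-mixing; Doses: 7.94 µM single dose, 0.794% DMSO; Incubation: 30 min then 45 min, 25 °C; Detection: fluorescence polarization (mP), excitation 525 nm, emission 598 nm; Evaluation: percent inhibition from mP, scaled between DMSO and no-protein wells.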
# PAFAH2 FP inh: PAFAH2 enzyme inhibitors, primary screen, biochemical, fluorescence polarization, human; inhibition, % at 3.39 µM; Platelet-activating factor acetylhydrolase 2, cytoplasmic (Homo sapiens), Q99487; AID 492956, 2010; 340,000 compounds, 0.99% hits; recombinant PAFAH2, FP-rhodamine activity probe;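 active = inhibition above the mean over all tested compounds plus 3 SD, cut at about 30% in these data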;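 also: inhibitors block probe labeling of enzyme so polarization drops; 0% = enzyme with DMSO and 100% = wells lacking PAFAH2 protein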
# PAFAH2 confirm: PAFAH2 enzyme inhibitors, confirmation, biochemical, fluorescence polarization, human; inhibition, % at 3.39 µM; recombinant PAFAH2, FP-rhodamine activity probe; shares compounds with PAFAH2 FP inh; 2,300 compounds, 65% hits;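 active = mean inhibition over three repeats above a set limit taken from the earlier primary screen, cut at about 30% in these data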;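 also: inhibitor blocks binding of rhodamine activity probe so polarization falls; 0% = enzyme with DMSO and 100% = wells lacking PAFAH2 protein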
# Numbers without * were called inactive; · = no result given.
SMILES,PAFAH1B3 FP inh,pPAFAH FP inh,PAFAH1B2 inh,RBBP9 inhibitor,PAFAH2 FP inh,PAFAH2 confirm
O=C(CCSCc1ccccc1F)NCCc1ccccc1,-2,4,6,-3,2,·
Cc1cc(=O)[nH]c(SCc2ccccc2)n1,5,-2,0,·,3,·
COc1cc(CNCCO)ccc1OCCc1ccccc1,12,4,2,·,-1,·
CN(C)c1ccc(C(=O)OCC(=O)N2CCCCCC2)cc1,-5,-1,-1,-6,57*,55*
COc1ccc(C(CNC(=O)CNC(=O)c2cc(OC)c(OC)c(OC)c2)N2CCOCC2)cc1 (stereo not given),2,·,2,·,3,·
CN1C(=O)NC(c2ccc(C(F)(F)F)cc2)C2=C1CC(C)(C)CC2=O (stereo not given),4,3,3,·,1,·
O=C(COC(=O)/C=C/c1ccccc1)NCCC1=CCCCC1,0,9,4,1,46*,44*
CC(=O)Nc1cccc(C(=O)OC(C)C(=O)N2CCc3ccccc32)c1 (stereo not given),4,0,4,·,0,·
CCNc1ccc(C(=O)OCC(=O)Nc2cc(C)on2)cc1[N+](=O)[O-],14,2,-2,·,31*,31*
Cc1cc(C)c(OCC(=O)Nc2ccccn2)c([N+](=O)[O-])c1,-1,1,1,-2,33*,1
O=c1oc(/C=C/c2ccco2)nc2sc3c(c12)CCC3,-3,7,0,-7,55*,26
O=C(COC(=O)c1ccc(Cl)c(S(=O)(=O)N2CCCC2)c1)NC1CCCCC1,9,11,3,-2,36*,16
O=C(COC(=O)c1c(Cl)cccc1Cl)Nc1ccccc1Br,-7,4,4,-10,3,·
Cc1cc(NC(=O)c2cnn3c(C(F)(F)F)cc(-c4ccccc4)nc23)no1,-7,3,2,1,30*,16
COc1ccc(/C=C/C(=O)OCC(=O)NC2CC2)c(OC)c1,10,4,1,·,83*,79*
COc1ccccc1CNC(=O)COC(=O)c1ccc(C)s1,3,21,4,·,75*,62*
CC1CCCC(C)N1/N=C/c1ccc(N(C)C)cc1 (stereo not given),5,-1,2,-1,38*,4
O=C(COC(=O)/C=C/c1ccccc1)Nc1ccccc1Br,-3,9,3,-4,64*,54*
O=c1oc(-c2ccc([N+](=O)[O-])cc2)nc2ccccc12,3,4,-5,1,74*,82*
O=C(CSc1n[nH]c(=O)[nH]c1=O)Nc1c(Cl)cc(Cl)cc1Cl,7,2,0,·,-10,·
CC(C)(C)c1[nH]nc2c1C(c1cccnc1)C(C#N)=C(N)O2 (stereo not given),7,3,6,-5,-4,·
C#CCN(CC=C)C(=O)c1ccc2nc(C3CCCCC3)oc2c1,7,-1,3,·,2,·
O=C(COC(=O)C1=COCCO1)Nc1ccc2c(c1)OCO2,5,6,3,-7,69*,52*
Cc1ccc(NC(=O)COC(=O)C2=COCCO2)cc1,2,4,2,-10,47*,39*
CC1CCCN(C(=O)CCNS(=O)(=O)c2ccc3c(c2)oc(=O)n3C)C1 (stereo not given),0,6,-5,·,-8,·
SMILES,PAFAH1B3 FP inh,pPAFAH FP inh,PAFAH1B2 inh,RBBP9 inhibitor,PAFAH2 FP inh,PAFAH2 confirm
CCCN(C(=O)c1ccc([N+](=O)[O-])c(C)c1)c1c(N)n(Cc2ccccc2)c(=O)[nH]c1=O,11,0,3,·,4,·
Cc1nc2sc3c(c2c(=O)o1)CCC3,4,-7,8,-7,60*,50*
COc1cccc(NC(=O)CCS(=O)(=O)c2ccc(Br)cc2)c1,7,-2,9,·,-2,·
O=C(Nc1ncccc1O)c1cccc(S(=O)(=O)N2CCCC2)c1,-3,4,21,·,7,·
O=C(COC(=O)c1ccc2ncsc2c1)Nc1ccccc1Cl,10,-2,3,·,59*,44*
N#CC1(NC(=O)COC(=O)C23CC4CC(CC(O)(C4)C2)C3)CCCCC1,9,8,4,·,48*,45*
O=C(O)CCC(=O)N1CCc2cc(S(=O)(=O)N3CCCCC3)ccc21,7,4,3,6,11,·
O=C(COC(=O)C12CC3CC(CC(C3)C1)C2)Nc1ccc(OC(F)F)cc1,9,24,5,6,67*,49*
O=C(c1ccc(Br)cc1)N1CCCc2ccccc21,3,6,5,·,4,·
CCN1C(=O)N(C)C(N(O)C(=O)NC)C1(C)C (stereo not given),7,-1,3,-7,56*,-5
N#Cc1ccccc1NC(=O)COC(=O)c1cccs1,-2,4,5,·,84*,63*
CSc1nc(C)cc(OCNC(=O)c2cccs2)n1,10,5,1,1,54*,51*
Cc1c(C(=O)N2CCCCC2)c(S(=O)(=O)N2CCN(c3ccc(F)cc3)CC2)c(C)n1C,5,6,1,·,0,·
O=C(COC(=O)C1CC1)Nc1c(Cl)cccc1C(F)(F)F,-4,3,-2,·,38*,26
CC(C)(C)c1ccc(NC(=O)COC(=O)c2ccc3ncsc3c2)cc1,-4,-2,1,·,23,·
CN(CC(=O)Nc1cccc(F)c1)C(=O)c1ccc(N2CCCCC2)c([N+](=O)[O-])c1,3,2,3,·,-2,·
CCOc1ccccc1OCCCC(=O)Nc1nc2ccccc2[nH]1,8,3,4,6,6,·
Cc1ccc(C(=O)n2nc(-n3cccc3)c3c(C)cc(C)nc32)cc1,10,·,2,-2,49*,51*
N=C1/C(=C\c2ccc(-c3cc(Cl)cc(Cl)c3)o2)C(=O)N=C2SC=C(c3ccccc3)N12,-6,12,-5,-3,-12,·
C=CCC[C@@H](Cc1ccc(F)cc1)C(=O)OC[C@H](C)NC(=O)[C@@H](CC=C)CC(=O)N(CCO)Cc1ccccc1,3,5,3,·,0,·
Cc1noc(NS(=O)(=O)c2ccc(NC(=O)C34CC5CC(C3)CC(n3cnc(Cl)n3)(C5)C4)cc2)c1C,2,7,3,-7,-1,·
COc1cccc(NC(=O)COC(=O)c2ccccc2C(=O)N(C)c2ccccc2)c1,3,4,0,·,71*,69*
O=C(O)COc1ccc(Br)cc1CP(=O)(c1ccccc1)c1ccccc1,-4,6,8,-3,-4,·
Cc1ccc(CNC(=O)Cn2cnc3c(OCc4ccccc4)ncnc32)o1,3,4,1,·,1,·

# Screening data from PubChem.
